Reference: PMC11618768 (Scientific Reports, 2024)
Values after ≈ are worked out from the molar mass of the structure shown. Values joined by “and” are separate entries in the source; they are usually repeats but may differ in a detail not shown here. Equal entries are not always repeated.

Legend:
MRSA [1] = conditions: cited from earlier work
MRSA [2] = conditions: cited from earlier work; remark: listed apart in the source
MRSA (ATCC 433000) [3] = assay: Time-kill assay; assay type: cell-based, Methicillin-resistant Staphylococcus aureus; conditions: 24 h
Outline: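 MRSA grown to log phase in LB (37 °C, 180 rpm) and adjusted to 1 × 10^6 CFU/mL. Incubated in 24-well plates with test compound at 0, 1/2×MIC or MIC for 24 h at 37 °C. Sampled every 2 h, with absorbance read at 570 nm.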

MRSA strain (ATCC 43300) = assay: MIC and MBC, broth dilution; assay type: cell-based, Methicillin-resistant Staphylococcus aureus
Outline: (§1)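 Strains were grown from LB agar colonies in LB (180 rpm, 37 °C, 12 h), then diluted 1:100 and grown 3 h to log phase. The inoculum was adjusted to 1 × 10^6 CFU/mL for 96-well broth dilution, 37 °C, 18 h. MIC was the lowest concentration without visible growth. For MBC, 100.0 µL per well was plated on MHA (37 °C, 16–20 h); MBC was the lowest concentration without colonies.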

[4] = test system: rabbit red blood cells (RBCs); assay: In vitro hemolysis assay; assay type: cell-based; conditions: 1 h, rabbit erythrocytes
Outline: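 Rabbit erythrocytes were exposed 1 h to test compound at 1/2×, 1× and 2× MIC. After centrifugation, supernatants were read spectrophotometrically at 570 nm and photographed. PBS served as negative control, and a positive control was included. n = 3.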

human KB carcinoma cells = conditions: cited from earlier work
MRSA-244135 = assay: MIC and MBC, broth dilution; assay type: cell-based, Methicillin-resistant Staphylococcus aureus; conditions: MRSA-244,135, clinical isolate
Outline: as §1

MRSA [5] = assay: Mouse skin infection model; assay type: in vivo; conditions: day 13; 2.0 µg/mL once daily, mice
Outline: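 SPF male and female mice (18.0–22.0 g) had dorsal fur shaved and both sides of the back scalded with a scaldometer. 20.0 µL log-phase MRSA (1.5-3 × 10^6 CFU/mL in sterile saline) went onto each wound, which was then covered with sterile gauze. Test compound or vancomycin (2.0 µg/mL, 20.0 µL) was applied topically once daily, and model mice got solvent. Wounds were photographed daily for 13 days, and H&E sections were taken on day 13 (n = 6).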

MRSA-244425 = assay: MIC and MBC, broth dilution; assay type: cell-based, Methicillin-resistant Staphylococcus aureus; conditions: MRSA-244,425, clinical isolate
Outline: as §1

MRSA-244757 = assay: MIC and MBC, broth dilution; assay type: cell-based, Methicillin-resistant Staphylococcus aureus; conditions: MRSA-244,757, clinical isolate
Outline: as §1

MRSA-244410 = assay: MIC and MBC, broth dilution; assay type: cell-based, Methicillin-resistant Staphylococcus aureus; conditions: MRSA-244,410, clinical isolate
Outline: as §1

MRSA (ATCC 433000) [6] = assay: SYTOX green and PI assay; assay type: cell-based, Methicillin-resistant Staphylococcus aureus; conditions: 1/2×, 2×MIC, 12 h
Outline: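 Log-phase MRSA grown in LB at 37 °C, 180 rpm, adjusted to 1 × 10^6 CFU/mL. Exposed to test compound at 1/2×, 1× and 2×MIC for 12 h at 37 °C, then stained with SYTO 9 and PI for 30 min in the dark. Washed twice in PBS (pH 7.5, 0.1 M), then imaged by fluorescence microscopy: green marks viable cells, red marks dead cells.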

MRSA-244288 = assay: MIC and MBC, broth dilution; assay type: cell-based, Methicillin-resistant Staphylococcus aureus; conditions: MRSA-244,288, clinical isolate
Outline: as §1

LO2 cells = assay: Cell viability assay using MTT; assay type: cell-based
Outline: (§2)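 Cells were kept in RPMI 1640 with 10% FBS and 1% penicillin-streptomycin at 37 °C, 5% CO2. They were seeded at 1 × 10^5 cells/well and grown 24 h to about 80% confluence. After medium removal, test compound was added at final 0.78125–100.0 µg/mL (twofold series), with a 0.5% DMSO control. Exposure was 24 h or 48 h, then MTT for 4 h, A490. Three repeats; IC50 derived.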

MRSA-244548 = assay: MIC and MBC, broth dilution; assay type: cell-based, Methicillin-resistant Staphylococcus aureus; conditions: MRSA-244,548, clinical isolate
Outline: as §1

P. notatum = conditions: cited from earlier work
MRSA-244268 = assay: MIC and MBC, broth dilution; assay type: cell-based, Methicillin-resistant Staphylococcus aureus; conditions: MRSA-244,268, clinical isolate
Outline: as §1

MRSA-244862 = assay: MIC and MBC, broth dilution; assay type: cell-based, Methicillin-resistant Staphylococcus aureus; conditions: MRSA-244,862, clinical isolate
Outline: as §1

HK-2 cells = assay: Cell viability assay using MTT; assay type: cell-based
Outline: as §2

MRSA-244661 = assay: MIC and MBC, broth dilution; assay type: cell-based, Methicillin-resistant Staphylococcus aureus; conditions: MRSA-244,661, clinical isolate
Outline: as §1

B. subtilis = conditions: cited from earlier work
HaCat cells = assay: Cell viability assay using MTT; assay type: cell-based
Outline: as §2

S. aureus = conditions: cited from earlier work
MRSA-244358 = assay: MIC and MBC, broth dilution; assay type: cell-based, Methicillin-resistant Staphylococcus aureus; conditions: MRSA-244,358, clinical isolate
Outline: as §1

MRSA (ATCC 433000) [7] = assay: Scanning electron microscopy; assay type: cell-based, Methicillin-resistant Staphylococcus aureus; conditions: 2×MIC, 12 h
Outline: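 Log-phase MRSA exposed to test compound at 2×MIC for 12 h at 37 °C, with untreated cells as blank control. Cells were washed three times in PBS […]. They were fixed in 2.5% glutaraldehyde plus 2% paraformaldehyde for 12 h, air-dried and imaged by scanning electron microscopy.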

Molecule: 7,8-dideoxygriseorhodin C
- Decrease in MIC on simultaneous treatment with oxacillin (MRSA [1]): approximately tenfold decrease in MIC
- Combination index (MRSA [1]; with oxacillin): < 0.5

Molecule: 8-Methoxygriseorhodin C
- MIC against MRSA (MRSA [2]): 0.78 µg/mL

Molecule: COC1=CC(=O)c2c(O)c3c(c(O)c2C1=O)O[C@]1(Oc2c(cc4cc(C)oc(=O)c4c2O)[C@@H](O)[C@@H]1O)[C@@H]3O [Griseorhodin C]
- Inhibition of MRSA growth in time-kill curve (MRSA (ATCC 433000) [3]; 1/2×MIC, vs control group): some inhibition of MRSA growth compared to the control group
- Bacteriostatic activity in time-kill curve compared with vancomycin (MRSA (ATCC 433000) [3]; MIC): stronger bacteriostatic activity against MRSA than the clinically positive control drug, vancomycin
- MIC (MRSA strain (ATCC 43300); MRSA ATCC 43,300): 1.0 µg/mL and 1 µg/mL
- Hemolysis rate ([4]; 1/2 MIC): 0.70%
- Hemolysis rate ([4]; 2×MIC): 2.13%
- Hemolysis rate ([4]; MIC): 1.77%
- Inhibitory activity (human KB carcinoma cells): inhibitory activity
- MIC (MRSA-244135): 2 µg/mL (≈ 3.8 µM)
- HE staining of skin wound (MRSA [5]): fewer inflammatory cells, lower thickness, and better structural integrity of hair follicles and other structures compared to the Vancomycin-treated group
- MIC (MRSA-244425): 1 µg/mL (≈ 1.9 µM)
- MIC (MRSA-244757): 1 µg/mL (≈ 1.9 µM)
- MIC (MRSA-244410): 1 µg/mL (≈ 1.9 µM)
- LIVE/DEAD fluorescence (red dead, green viable cells) (MRSA (ATCC 433000) [6]): exhibits bactericidal effects against MRSA
- MIC (MRSA-244288): 1 µg/mL (≈ 1.9 µM)
- Cell morphology under the microscope (LO2 cells; 50 ~ 100 µg/mL): the cell morphology remained normal and the arrangement was regular, and no fragmentation or cell death was observed
- IC50 (cell viability) (LO2 cells; MTT, 48 h): 156.2 µg/mL (≈ 297 µM)
- MIC (MRSA-244548): 0.5 µg/mL (≈ 0.95 µM)
- Inhibitory activity (P. notatum): inhibitory activity
- MIC (MRSA-244268): 2 µg/mL (≈ 3.8 µM)
- MIC (MRSA-244862): 1 µg/mL (≈ 1.9 µM)
- Cell morphology under the microscope (HK-2 cells; 50 ~ 100 µg/mL): the cell morphology remained normal and the arrangement was regular, and no fragmentation or cell death was observed
- IC50 (cell viability) (HK-2 cells; MTT, 48 h): 86.32 µg/mL (≈ 164 µM)
- MIC (MRSA-244661): 1 µg/mL (≈ 1.9 µM)
- Inhibitory activity (B. subtilis): inhibitory activity
- Cell morphology under the microscope (HaCat cells; 50 ~ 100 µg/mL): the cell morphology remained normal and the arrangement was regular, and no fragmentation or cell death was observed
- IC50 (cell viability) (HaCat cells; MTT, 48 h): 59.27 µg/mL (≈ 113 µM)
- Inhibitory activity (S. aureus): inhibitory activity
- MIC (MRSA-244358): 1 µg/mL (≈ 1.9 µM)
- Morphological changes of MRSA by SEM (MRSA (ATCC 433000) [7]): the cell walls appeared wrinkled, the surfaces showed signs of damage, and cellular integrity was compromised

Molecule: CN[C@H](CC(C)C)C(=O)N[C@H]1C(=O)N[C@@H](CC(N)=O)C(=O)N[C@H]2C(=O)N[C@H]3C(=O)N[C@H](C(=O)N[C@H](C(=O)O)c4cc(O)cc(O)c4-c4cc3ccc4O)[C@H](O)c3ccc(c(Cl)c3)Oc3cc2cc(c3O[C@@H]2O[C@H](CO)[C@@H](O)[C@H](O)[C@H]2O[C@H]2C[C@](C)(N)[C@H](O)[C@H](C)O2)Oc2ccc(cc2Cl)[C@H]1O [vancomycin, reference compound]
- MIC (MRSA strain (ATCC 43300); Staphylococcus aureus, ATCC43|ATCC43300|MRSA): 1 µg/mL (≈ 0.69 µM)
